Measured values pooled from the literature.
Protocols differ between the studies behind these lines.
Target: Mitogen-activated protein kinase kinase kinase 2 (MAP3K2, Homo sapiens, UniProt Q9Y2U5)
Sequence (Q9Y2U5 1-619, as in one of the studies): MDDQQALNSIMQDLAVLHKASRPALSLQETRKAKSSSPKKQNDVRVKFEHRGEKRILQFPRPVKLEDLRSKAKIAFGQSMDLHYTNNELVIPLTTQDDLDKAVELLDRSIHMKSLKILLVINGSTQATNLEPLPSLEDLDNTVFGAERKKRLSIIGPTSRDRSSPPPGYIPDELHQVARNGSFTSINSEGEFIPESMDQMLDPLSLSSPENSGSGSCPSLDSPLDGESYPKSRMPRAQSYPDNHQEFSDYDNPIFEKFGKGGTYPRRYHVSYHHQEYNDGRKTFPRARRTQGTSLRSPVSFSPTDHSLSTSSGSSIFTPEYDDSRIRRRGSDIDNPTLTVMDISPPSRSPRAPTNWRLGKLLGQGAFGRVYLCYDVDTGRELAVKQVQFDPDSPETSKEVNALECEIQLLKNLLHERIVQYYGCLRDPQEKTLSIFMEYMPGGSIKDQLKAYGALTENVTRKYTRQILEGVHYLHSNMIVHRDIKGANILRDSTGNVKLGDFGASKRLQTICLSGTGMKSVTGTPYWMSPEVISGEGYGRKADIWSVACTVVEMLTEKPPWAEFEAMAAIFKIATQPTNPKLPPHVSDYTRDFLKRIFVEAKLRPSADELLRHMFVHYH

C1=C/COCc2cc(ccc2OCCN2CCCC2)Nc2nccc(n2)-c2cccc(c2)COC/1 — remaining binding (binding; 0.1 µM): 38%
CO[C@@H]1[C@H](N(C)C(=O)c2ccccc2)C[C@H]2O[C@]1(C)n1c3ccccc3c3c4c(c5c6ccccc6n2c5c31)C(=O)NC4 — inhibition (enzyme activity, inhibitor; 1 µM): 94%
CC(C)S(=O)(=O)c1ccc2nccc(Nc3ccc4sc(C5CCCC5)nc4c3)c2c1 — activity vs control (enzyme activity, inhibitor; 1 µM): 103%
COc1ccc2oc(-c3ccc4nc(N)oc4c3)c/c(=N\c3ccccc3NC(=O)CCN)c2c1 — remaining binding (binding; 1 µM): 101%
CCCCC(=O)Nc1ccc(-c2ccc3ncn(CCC)c(=O)c3c2)cn1 — remaining binding (binding, competition with immobilised ligand; 0.5 µM): 100%
COc1ccc2[nH]c3c4[nH]c5ccc(OC)cc5c4c4c(c3c2c1)C(=O)NC4=O — remaining binding (binding, competition with immobilised ligand; 1 µM): 85%
C=CC(=O)N1CCC([C@@H]2CCNc3c(C(N)=O)c(-c4ccc(Oc5ccccc5)cc4)nn32)CC1 — inhibition (enzyme activity, inhibitor; 1 µM): 39%
CN1CCN(C(=O)c2ccc(NC(=O)Nc3ccc(N(C)c4ccnc(Nc5ccc(CS(C)(=O)=O)cc5)n4)cc3)cc2)CC1 — remaining binding (binding, competition with immobilised ligand; 1 µM): 38%
Cc1cc(O)c(-c2ccc([C@@H](C)CN(C)C)cc2)c2c1[nH]c(=O)c1sccc12 — inhibition (enzyme activity, inhibitor; 0.1 µM): -1.76%
C#Cc1cc(-c2cc(Nc3nc(N[C@@H](C)c4ccc(F)cn4)ncc3Cl)n[nH]2)ccc1C=O — inhibition (enzyme activity, inhibitor; 0.2 µM): 55.2%
